# Screens (PubChem BioAssay)
# E-selectin induc – E-selectin induction on HUVECs; HUVEC E-selectin immunofluorescence imaging; normalized: neutral wells 0, TNF-alpha wells 100; activation, % at 7.58 µM; 260,000 tested, 0.37% active; AID 686992;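 active = mean E-selectin-positive cell signal at least 10% of the positive control, reached in at least 60% of replicates, without over 20% cell loss; inconclusive = no rule given, readout overlaps actives, possibly toxicity-flagged; inactive = the rest, including those meeting only one limit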
# Target sequence (P16581 whole entry, looked up): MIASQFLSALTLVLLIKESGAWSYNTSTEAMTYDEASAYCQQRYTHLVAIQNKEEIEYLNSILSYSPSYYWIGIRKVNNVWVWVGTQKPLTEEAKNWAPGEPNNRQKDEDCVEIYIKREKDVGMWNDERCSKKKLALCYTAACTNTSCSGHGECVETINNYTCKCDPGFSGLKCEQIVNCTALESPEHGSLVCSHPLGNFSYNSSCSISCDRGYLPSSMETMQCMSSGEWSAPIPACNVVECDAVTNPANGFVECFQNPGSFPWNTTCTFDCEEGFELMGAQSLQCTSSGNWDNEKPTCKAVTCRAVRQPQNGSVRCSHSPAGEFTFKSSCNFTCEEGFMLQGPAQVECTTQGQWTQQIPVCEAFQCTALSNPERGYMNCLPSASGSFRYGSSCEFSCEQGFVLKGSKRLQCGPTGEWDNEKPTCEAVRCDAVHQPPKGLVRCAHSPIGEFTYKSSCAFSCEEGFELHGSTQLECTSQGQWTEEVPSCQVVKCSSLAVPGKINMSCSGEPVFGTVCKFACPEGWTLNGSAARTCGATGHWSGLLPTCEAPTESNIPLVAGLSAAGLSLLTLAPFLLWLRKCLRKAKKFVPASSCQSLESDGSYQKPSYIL
#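 System: HUVEC, human umbilical vein endothelial cells; quantity: 3,000 cells/well; buffer or medium: EGM-2 medium, gelatin-coated wells; dosing: single-point compound dose; detection: immunofluorescence imaging; evaluation: % PE-positive cells; benchmarks: TNF-alpha, DMSO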
# CFTR F508del cor – correctors of CFTR F508del function in bronchial epithelial cells; CFBE cells, YFP halide quenching; stimulated with forskolin plus potentiator P3; % fluorescence drop versus neutral controls; 350,000 tested, 0.36% active; AID 720511; activity (quench increase), % at 7.58 µM;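 active = mean added fluorescence quench of at least 8% versus neutral control, with both replicates also reaching 8%; inconclusive = only one of the mean or replicate conditions met; inactive = mean below 8% and not both replicates reaching 8%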;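 note: cells transiently co-express mutant CFTR-F508del with the halide-sensitive YFP; corrector assay measuring rescue of mutant channel to the surface after 24 h compound exposure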
# ERAP1 HTS inh – blocks human ERAP1 aminopeptidase activity; Q9NZ08; AID 652197; 340,000 tested, 0.15% active; inhibition, % at 10.7 µM; recombinant ERAP1, Leu-AMC fluorescence, 60 min;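 active = mean replicate inhibition of at least 30%, or all replicates individually reaching that 30% level; inactive = mean below 30% and not every replicate reaching it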;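 note: 0% = neutral control wells and 100% = L-leucinethiol positive control wells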
# DENV2 CPE rescue – protects cells from dengue virus 2 cytopathic effect | DENV2-infected cells, cytopathic effect rescue, plate reader | CPE inhibition, % at 9.99 µM | 350,000 tested, 1.7% active | AID 651640; in the data active = CPE inhibition above about 20%, passing the limit was not always enough; inconclusive = no clear call, values can overlap the other calls; tested in BHK-21 cells;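 note: 0% = median of neutral control wells and 100% = median of positive control wells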
# FGF22 binding – shifts melting point of recombinant human FGF22; Q9HCT0; recombinant FGF22 thermal shift, SYPRO orange fluorescence; percent of sucrose octasulfate shift, DMSO zero; activity (Tm shift, normalised), % at 9.99 µM; 340,000 tested, 1.5% active;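 active = mean Tm shift, scaled 0 neutral to 100 positive control, at about 1.3% or above, every replicate too, limit read from the data; inconclusive = no clear call, values can overlap the other calls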
# * hit, by the source's call; ? = inconclusive; . = no result shown. This is a sample that favours compounds with a hit; in the whole collection about 3.7% have one here.
SMILES,E-selectin induc,CFTR F508del cor,ERAP1 HTS inh,DENV2 CPE rescue,FGF22 binding
CCCNC(=O)c1cc2c(c(-c3cccc(-c4ccncc4)c3)n1)[C@H](CCO)N(S(=O)(=O)CC)C2,0.2,2.9,-1.1,-0.5,.
O=C(Nc1cccc(C(F)(F)F)c1)c1csc(COCCO)n1,0.1,2.9,5.2,24.3*,0.9
CCC(=O)N[C@@H]1C=C[C@@H](CC(=O)NCc2ccc(OC)cc2)O[C@H]1CO,-0.2,4.9,1.3,-2.0,-0.1
Cc1c(C(=O)Nc2ccc(F)cc2)oc2ccc(S(=O)(=O)N3CC(C)CC(C)C3)cc12 (stereo not drawn),.,7.7,1.0,-0.9,0.2
C[C@H](CO)N1C[C@H](C)[C@H](CN(C)Cc2ccc(F)cc2)Oc2ncc(C3=CCCC3)cc2C1=O,0.4,-3.0,-4.2,-6.0,-0.3
CCCCCCn1c(=O)n2n(c1=O)C[C@]1(OC(=O)Nc3c(C)noc3C)CN(S(=O)(=O)c3ccc(C)cc3)C[C@]1(O)C2,0.7,-1.6,1.5,6.9,43.1*
Cc1ccnc(NS(=O)(=O)c2ccc(NC(=O)/C=C/c3cccs3)cc2)n1,.,0.1,-1.4,-9.6,43.6*
COc1ccc(NC(=O)N(C)C[C@H]2Oc3ccc(NC(=O)NC4CCCCC4)cc3C(=O)N([C@@H](C)CO)C[C@@H]2C)cc1,-4.7,-3.2,3.8,45.6*,0.1
C[C@@H]1CN([C@@H](C)CO)C(=O)c2cc(NC(=O)c3ccncc3)ccc2O[C@@H](C)CCCCO[C@H]1CN(C)C(=O)Nc1ccc(C(F)(F)F)cc1,0.0,2.5,2.4,4.8,0.1
C/C(=N\NC(=O)c1cccc(S(=O)(=O)N2CCOCC2)c1)c1ccc(O)cc1,-0.5,-6.1,-0.1,?,0.0
COc1ccc(/C=N/n2cnnc2)cc1Br,0.3,2.2,0.1,-4.1,0.1
CO[C@@H]1CN(C)C(=O)c2ccc(NC(=O)Nc3c(C)noc3C)cc2OC[C@@H](C)N(C)C[C@H]1C,-0.2,0.9,1.2,7.6,-0.3
CC(C)NC(=O)Nc1ccc2c(c1)C(=O)N([C@H](C)CO)C[C@H](C)[C@H](CN(C)CC1CC1)OCCCC[C@@H](C)O2,1.7,-1.6,2.0,106.6*,0.0
COc1ccc(N(C(=O)c2snc(C(N)=O)c2N)C(C(=O)NC2CCCC2)c2ccc3ncccc3c2)cc1 (stereo not drawn),.,0.5,1.1,1.4,0.1
COc1ccc(S(=O)(=O)N[C@H]2C=C[C@H](CC(=O)NCCc3ccccc3)O[C@@H]2CO)cc1,0.3,-0.4,0.1,-11.0,-0.7
COc1ccc2cc(-c3[nH]ncc3CN3CCCN(c4ccccc4)CC3)ccc2c1,.,-1.0,-3.6,-3.4,43.8*
Cc1ccc(NCC(=O)N2CCN(S(=O)(=O)c3ccccc3)CC2)cc1F,32.2*,-2.8,-1.4,-4.8,0.1
C[C@@H]1CCCCO[C@H](CN(C)S(C)(=O)=O)[C@@H](C)CN([C@@H](C)CO)C(=O)c2cc(NC(=O)C3CCCCC3)ccc2O1,-0.1,0.7,4.1,-1.5,-0.4
Cc1ccccc1S(=O)(=O)N1CC(=O)N2[C@H](CO)[C@H](c3ccc(C#Cc4ccccc4)cc3)[C@H]2C1,2.8,5.6,0.5,23.7*,.
COC1=C(Nc2ccccc2)C(=O)C(OC)=C(Nc2ccccc2)C1=O,-0.1,-3.5,5.0,1.1,44.2*
N#Cc1ccc(-c2ccc([C@@H]3[C@@H](CO)N4CCCCN(C(=O)Nc5ccc(F)cc5)C[C@@H]34)cc2)cc1,-0.7,0.6,3.7,-1.9,0.6
C[C@H](CO)N1C[C@H](C)[C@@H](CN(C)Cc2ccc3c(c2)OCO3)Oc2ccc(NS(=O)(=O)c3cccs3)cc2CC1=O,-8.9,2.5,0.3,7.1,-0.2
CCCn1c(=N)n(CC(O)COc2ccc(C)cc2)c2ccccc21 (stereo not drawn),.,0.3,-2.5,41.4*,-0.1
O=C(Nc1ccc(F)cc1)N1CCCCN2[C@H](C1)[C@H](c1ccc(-c3cccc(F)c3)cc1)[C@@H]2CO,0.3,8.9*,1.6,?,0.2
Cc1noc(C)c1NC(=O)N(C)C[C@@H]1Oc2ccc(NC(=O)NC3CCCCC3)cc2C(=O)N([C@@H](C)CO)C[C@@H]1C,0.0,-0.8,9.8,34.3*,0.5
SMILES,E-selectin induc,CFTR F508del cor,ERAP1 HTS inh,DENV2 CPE rescue,FGF22 binding
C[C@H]1CN([C@@H](C)CO)C(=O)Cc2cc(NC(=O)Nc3ccc(F)cc3)ccc2O[C@@H]1CN(C)Cc1ccc2c(c1)OCO2,0.0,1.0,1.4,-2.8,-0.1
CNC[C@@H]1Oc2ncc(-c3cccc(F)c3)cc2C(=O)N([C@@H](C)CO)C[C@@H]1C,0.0,-0.4,-0.1,24.6*,0.0
CC(C)NC(=O)Nc1ccc2c(c1)CC(=O)N([C@@H](C)CO)C[C@H](C)[C@H](CN(C)Cc1ccccc1)O2,0.1,-1.7,1.2,?,.
COCCNC(=O)c1cc(-c2ccccc2)n(Cc2cc(C)no2)n1,0.1,3.9,-1.3,21.7*,0.3
O=C(C[C@H]1C[C@@H]2c3cc(NS(=O)(=O)c4ccc(F)cc4)ccc3O[C@@H]2[C@@H](CO)O1)N1CCOCC1,0.0,-1.7,1.6,-1.3,.
O=C(c1ccccc1)N1CC(=O)N2[C@H](CO)[C@@H](c3ccc(C#CC4CC4)cc3)[C@@H]2C1,0.1,-0.8,3.1,-8.6,0.3
C[C@H]1CN([C@@H](C)CO)C(=O)c2cc(NC(=O)Cc3cn(C)c4ccccc34)ccc2O[C@@H]1CN(C)Cc1ccc2c(c1)OCO2,-8.4,0.5,0.1,6.7,0.0
Cc1ccc([C@H]2C[C@@H](n3cc(-c4ccc(F)cc4)nn3)[C@H](O)CN2C(=O)c2cccs2)cc1,1.1,-2.2,-4.2,32.5*,0.5
COc1cc(C)ccc1OCc1cc(C(=O)NCCN2CCCC(O)C2)no1 (stereo not drawn),1.0,-1.5,0.2,62.5*,0.1
CN(C)C(=O)[C@@H]1[C@@H](CO)[C@@H]2Cn3c(ccc(-c4cccnc4)c3=O)[C@@H]2N1Cc1ccccc1F,-0.2,4.9,1.5,9.7,0.0
O=C(Nc1cccnc1)c1ccc(-c2cc(Cl)ccc2Cl)o1,-0.2,-0.4,-9.6,5.3,43.3*
CCC(O)c1cnc(OCc2ccccc2)nc1OCc1ccccc1 (stereo not drawn),-0.1,0.3,-2.9,2.8,30.4*
C[C@@H]1CN([C@@H](C)CO)C(=O)c2cccc(NC(=O)NC3CCCCC3)c2O[C@H]1CN(C)C(=O)Nc1ccc(F)cc1,-0.2,-0.6,0.1,-0.1,-0.2
COc1ccc(C2NC(Cc3ccccc3)(C(=O)O)C3C(=O)N(c4ccccc4OC)C(=O)C23)cc1 (stereo not drawn),.,.,3.2,-6.0,42.9*
C[C@@H]1CN([C@H](C)CO)C(=O)c2cc(NC(=O)Nc3ccc(C(F)(F)F)cc3)ccc2O[C@@H](C)CCCCO[C@H]1CN(C)S(=O)(=O)c1ccc(Cl)cc1,1.1,1.2,.,14.7,0.2
COc1ccc(CN(C(=O)c2ccc(C)cc2)c2cccc(N)c2)cc1,-0.2,0.0,-2.1,37.9*,-0.1
Cc1noc(C)c1NC(=O)N(C)C[C@@H]1OCCCC[C@H](C)Oc2ccc(NC(=O)NC3CCCCC3)cc2C(=O)N([C@@H](C)CO)C[C@H]1C,.,-3.0,-5.1,43.9*,1.5*
CCCCCNC(=O)c1nc(-c2c(F)cccc2F)oc1-c1ccccc1,0.0,-2.7,-0.4,-3.2,-0.1
O=C(C[C@H]1CC[C@@H]2[C@H](COC[C@H](O)CN2S(=O)(=O)c2ccccc2Cl)O1)NCc1ccccc1Cl,0.1,-0.6,-2.3,2.6,0.0
